From ChEMBL document CHEMBL1134897, “C-3 Amido-indole cannabinoid receptor modulators” (Bioorg Med Chem Lett, 2002) come the findings set out here.

Structures are written as SMILES. pIC50, pKi: −log10 of the molar value.

T1 sequence (P34972 whole entry): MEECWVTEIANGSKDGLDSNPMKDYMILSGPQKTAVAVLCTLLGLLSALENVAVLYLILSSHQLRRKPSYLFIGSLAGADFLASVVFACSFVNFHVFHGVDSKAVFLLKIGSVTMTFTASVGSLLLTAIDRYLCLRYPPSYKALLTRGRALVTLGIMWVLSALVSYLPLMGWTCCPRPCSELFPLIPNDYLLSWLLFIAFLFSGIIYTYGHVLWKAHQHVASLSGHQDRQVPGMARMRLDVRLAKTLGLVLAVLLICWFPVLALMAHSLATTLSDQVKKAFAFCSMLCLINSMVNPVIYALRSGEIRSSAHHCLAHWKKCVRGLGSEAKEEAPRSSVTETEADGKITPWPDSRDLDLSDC
T2 sequence (P21554 whole entry): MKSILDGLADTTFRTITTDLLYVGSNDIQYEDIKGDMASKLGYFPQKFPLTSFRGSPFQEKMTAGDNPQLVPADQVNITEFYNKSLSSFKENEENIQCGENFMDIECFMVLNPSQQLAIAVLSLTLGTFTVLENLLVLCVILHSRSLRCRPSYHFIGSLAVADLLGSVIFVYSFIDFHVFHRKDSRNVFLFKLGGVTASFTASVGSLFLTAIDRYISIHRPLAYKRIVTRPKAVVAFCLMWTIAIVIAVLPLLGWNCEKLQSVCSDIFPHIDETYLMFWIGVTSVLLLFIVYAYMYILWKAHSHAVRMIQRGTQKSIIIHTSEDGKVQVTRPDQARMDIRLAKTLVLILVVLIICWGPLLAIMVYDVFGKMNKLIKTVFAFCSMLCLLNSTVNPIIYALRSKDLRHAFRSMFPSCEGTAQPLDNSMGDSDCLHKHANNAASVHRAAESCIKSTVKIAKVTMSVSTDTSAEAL

In one assay the target is T1, Cannabinoid receptor 2 (Homo sapiens, UniProt P34972). The experiment in a line: Displacement of WIN-55212-2-Mesylate [573H] from human CB2 receptor expressed in CHO cells at 100 nM. Format: cell-based. An outline of the steps:
(§1)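 Membranes (50 µg) from CHO-K1 cells expressing human CB2 or CB1. Tracer is [5,7-3H]WIN 55,212-2 mesylate for CB2 and CP55,940 for CB1, routinely at 10 nM. Incubated with test compound in HEPES pH 7.4 buffer (EDTA, MgCl₂, 0.3% BSA) for 2 h at room temperature with shaking. Bound label is collected by filtration and counted by scintillation. Single-point values are % inhibition at […] test compound.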
With `COc1cccc2c(C(=O)N[C@H](C#N)Cc3ccccc3)c(C)n(CCN3CCOCC3)c12`, the inhibition (commonly the relative decrease from the control value, in per cent) worked out at 18%.
On the same count and under the same terms, to `CCCc1c(C(=O)N[C@@H]2C3(C)CCC(C3)C2(C)C)c2cccc(OC)c2n1CCN1CCOCC1` (some centres undefined) belongs 6%; to `COc1ccc2c(C(=O)N[C@@H]3C4(C)CCC(C4)C3(C)C)c(C)n(CCN3CCOCC3)c2c1OC` (some centres undefined), 0%.
In the case of `COc1cccc2c(C(=O)NC3C4(C)CCC(C4)C3(C)C)c(C)n(CCN3CCCC3)c12` (centres undefined), the inhibition amounted to 25%.
The same measure, in the same setting: to `COc1ccc(Br)c2c(C(=O)N[C@@H]3C4(C)CCC(C4)C3(C)C)c(C)n(CCN3CCOCC3)c12` (some centres undefined) belongs 42%; to `COc1ccc(Cl)c2c(C(=O)N[C@@H]3C4(C)CCC(C4)C3(C)C)c(C)n(CCN3CCOCC3)c12` (some centres undefined), 11%; to `COc1cccc2c(C(=O)N[C@@H](Cc3ccccc3)c3cc[nH]n3)c(C)n(CCN3CCOCC3)c12`, 7%.
Same read-out and setting: to `COc1cc(OC)c2c(c1)c(C(=O)N[C@@H]1C3(C)CCC(C3)C1(C)C)c(C)n2CCN1CCOCC1` (some centres undefined) belongs 0%; to `COc1cccc2c(C(=O)N[C@@H](Cc3ccccc3)C(=O)N(C)C)c(C)n(CCN3CCOCC3)c12`, 29%.
Same read-out and setting: to `COC[C@H](Cc1ccccc1)NC(=O)c1c(C)n(CCN2CCOCC2)c2c(OC)cccc12` belongs 6%; to `COc1c(Cl)ccc2c(C(=O)N[C@@H]3C4(C)CCC(C4)C3(C)C)c(C)n(CCN3CCOCC3)c12` (some centres undefined), 15%; to `CC[C@H](Cc1ccccc1)NC(=O)c1c(C)n(CCN2CCOCC2)c2c(OC)cccc12`, 18%.
In turn, `COc1ccc(C#N)c2c(C(=O)N[C@@H]3C4(C)CCC(C4)C3(C)C)c(C)n(CCN3CCOCC3)c12` (some centres undefined) returned an inhibition of 33%.

The target in the next assay is T1, Cannabinoid receptor 2. Kind of assay: Binding affinity against human CB2 receptor expressed in CHO cells by using WIN-55212-2 Mesylate [573H] as Radioactive tracer. Format: cell-based. The gist of the method: as §1
As for `COC(=O)[C@H](Cc1cscn1)NC(=O)c1c(C)n(CCN2CCOCC2)c2c(OC)cccc12`, the negative logarithm of the Ki (pKi) – broadly, −log10 of the Ki, conventionally taken in molar units – is 7.70.
In the case of `COc1cccc2c(C(=O)NC3C(C)(C)[C@@H]4CC[C@@]3(C)C4)c(C)n(CCCN3CCOCC3)c12` (some centres undefined), the pKi is 7.60.
Regarding `COc1cccc2c(C(=O)N[C@@H]3C4(C)CCC(C4)C3(C)C)cn(CCN3CCOCC3)c12` (some centres undefined), the pKi was 7.89.
Still for that read-out and setting: to `CCC(=O)[C@H](Cc1ccccc1)NC(=O)c1c(C)n(CCN2CCOCC2)c2c(OC)cccc12` belongs 7.62.
The same measure, in the same setting: to `COc1cccc2c(C(=O)N[C@H]3C4(C)CCC(C4)C3(C)C)c(C)n(CCN3CCOCC3)c12` (some centres undefined) belongs 7.52; to `COc1cccc2c(C(=O)N[C@@H](Cc3ccccc3)c3ccno3)c(C)n(CCN3CCOCC3)c12`, 6.77; to `COc1cccc2c(C(=O)NC3C4(C)CCC(C4)C3(C)C)cn(CCN3CCOCC3)c12` (centres undefined), 7.92.
The same measure, in the same setting: to `COc1cccc2c(C(=O)N[C@@H](Cc3ccccc3)c3ccon3)c(C)n(CCN3CCOCC3)c12` belongs 6.63; to `CCc1c(C(=O)N[C@H]2C3(C)CCC(C3)C2(C)C)c2cccc(OC)c2n1CCN1CCOCC1` (some centres undefined), 6.99.
For the compound `CCCCCn1c(C)c(C(=O)NC2C(C)(C)[C@@H]3CC[C@@]2(C)C3)c2cccc(OC)c21` (some centres undefined), the negative-log Ki (pKi) is 8.30.
Take `COc1cccc2c(C(=O)N[C@H](C)Cc3ccccc3)c(C)n(CCN3CCOCC3)c12`: the pKi was 6.58.
Still for that read-out and setting: to `COCCn1c(C)c(C(=O)NC2C(C)(C)[C@@H]3CC[C@@]2(C)C3)c2cccc(OC)c21` (some centres undefined) belongs 7.22; to `CNC(=O)[C@H](Cc1ccccc1)NC(=O)c1c(C)n(CCN2CCOCC2)c2c(OC)cccc12`, 6.53.
On the same count and under the same terms, to `COc1cc(F)cc2c(C(=O)N[C@H]3C4(C)CCC(C4)C3(C)C)c(C)n(CCN3CCOCC3)c12` (some centres undefined) belongs 7.74; to `COc1cccc2c(C(=O)N[C@@H](Cc3ccccc3)C(C)=O)c(C)n(CCN3CCOCC3)c12`, 8.10.
As to `COc1cccc2c(C(=O)N[C@@H]3C4(C)CCC(C4)C3(C)C)c(C)n(CCN3CCOCC3)c12` (some centres undefined), the pKi was 7.39.
Turning to `CO/N=C(\C)[C@H](Cc1ccccc1)NC(=O)c1c(C)n(CCN2CCOCC2)c2c(OC)cccc12`, the negative-log Ki (pKi) was 6.74.
Same read-out and setting: to `COc1cccc2c(C(=O)NC3CC(C)(C)CCC3(C)C)cn(CCN3CCOCC3)c12` (centres undefined) belongs 7.66; to `COc1cccc2c(C(=O)N[C@@H](C)Cc3ccccc3)cn(CCN3CCOCC3)c12`, 7.15.
On to `COC(=O)[C@H](Cc1ccccc1)NC(=O)c1c(C)n(CCN2CCOCC2)c2ccccc12`, for which the pKi was 6.60.
Still for that read-out and setting: to `COC(=O)[C@H](Cc1cccs1)NC(=O)c1c(C)n(CCN2CCOCC2)c2c(OC)cccc12` belongs 7.92; to `COc1cccc2c(C(=O)NC3C(C)(C)[C@@H]4CC[C@@]3(C)C4)c(C)n(CCN(C)C)c12` (some centres undefined), 6.30.
Same read-out and setting: to `COC(=O)[C@H](Cc1cccc(Cl)c1)NC(=O)c1c(C)n(CCN2CCOCC2)c2c(OC)cccc12` belongs 7.51; to `COc1cc(Cl)cc2c(C(=O)N[C@@H]3C4(C)CCC(C4)C3(C)C)c(C)n(CCN3CCOCC3)c12` (some centres undefined), 6.60; to `COc1cccc2c(C(=O)N[C@@H]3C(C)(C)[C@@H]4CC[C@@]3(C)C4)c(C)n(CCN3CCCCC3)c12`, 7.05.
The same measure, in the same setting: to `COc1cccc2c(C(=O)NC3CC(C)(C)CCC3(C)C)c(C)n(CCN3CCOCC3)c12` (centres undefined) belongs 7.42; to `COc1cccc2c(C(=O)NC3CCCC3(C)C)c(C)n(CCN3CCOCC3)c12` (centres undefined), 6.69.

The species named for the next assay is Mus musculus. The experiment in a line: Inhibition of LPS-induced nuclear factor-kappa B (NFkB) activation and TNF production in mouse. Format: functional, organism-based. The gist of the method: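 Female Balb/c mice, 6–8 weeks old, n=8 per group, received LPS (E. coli 0111:B4) at 50 ug/kg i.p. in sterile saline. Blood was taken 90 min later and serum TNF-α measured by ELISA. Compound was dosed i.v. or orally, as solutions in various vehicles, before or at the time of LPS injection.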
Consider `COC(=O)[C@H](Cc1ccccc1)NC(=O)c1c(C)n(CCN2CCOCC2)c2c(OC)cccc12`, for which the pIC50 (commonly −log10 of the IC50, conventionally taken in molar units) was 4.92.
On the same count and under the same terms, to `Cc1c(C(=O)c2cccc3ccccc23)c2cccc3c2n1[C@H](CN1CCOCC1)CO3` [WIN-552122] belongs 5.10.

A further assay concerns the target T2, Cannabinoid receptor 1 (Homo sapiens, UniProt P21554). Kind of assay: Binding affinity against human Cannabinoid receptor 1 expressed in CHO cells by using CP-55940 as Radioactive tracer at 1 uM. Format: cell-based.
On to `CCCCCOc1cc(/C=C/C(=O)N[C@@H](Cc2ccccc2)C(=O)OC)ccc1OC`, for which the inhibition came to 51%.

The next assay deals with T1, Cannabinoid receptor 2. The experiment in a line: Binding affinity against human Cannabinoid receptor 2 expressed in CHO cells by using WIN-55212-2 Mesylate [573H] as Radioactive tracer. The format is cell-based. The gist of the method: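 Membranes (50 µg) from CHO-K1 cells expressing human CB2 or CB1. Incubated with test compound in HEPES pH 7.4 buffer (EDTA, MgCl₂, 0.3% BSA) for 2 h at room temperature with shaking. Bound label is collected by filtration and counted by scintillation.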
As for `COC(=O)[C@H](Cc1ccccc1)NC(=O)c1c(C)n(CCN2CCOCC2)c2c(OC)cccc12`, the pKi was 8.10.
Same read-out and setting: to `CCCCCOc1cc(/C=C/C(=O)N[C@@H](Cc2ccccc2)C(=O)OC)ccc1OC` belongs 7.07; to `CCCCCOc1cc(/C=C/C(=O)N[C@@H](Cc2ccc(O)cc2)C(=O)OC)ccc1OC`, 6.92.

For another assay, the target named is Cannabinoid receptor (Homo sapiens) (UniProt P34972+P21554). Kind of assay: Ratio of binding affinity of the CB1 receptor to that of CB2 receptor; NT means not tested. The format is protein assay. The gist of the method: as §1
Chain of Cannabinoid receptor (Homo sapiens) (P21554 whole entry, looked up): as the sequence (P21554 whole entry) above
Chain of Cannabinoid receptor (Homo sapiens) (P34972 whole entry, looked up): as the sequence (P34972 whole entry) above
With `CCCCCOc1cc(/C=C/C(=O)N[C@@H](Cc2ccccc2)C(=O)OC)ccc1OC`, the Ratio was 0.59.

Another assay addresses T2, Cannabinoid receptor 1. Kind of assay: Binding affinity against human Cannabinoid receptor 1 expressed in CHO cells by using CP-55940 as Radioactive tracer. The format is cell-based.
As for `COC(=O)[C@H](Cc1ccccc1)NC(=O)c1c(C)n(CCN2CCOCC2)c2c(OC)cccc12`, the pKi is 5.40.
Regarding `CCCCCOc1cc(/C=C/C(=O)N[C@@H](Cc2ccc(O)cc2)C(=O)OC)ccc1OC`, the negative logarithm of the Ki (pKi) was 5.24.
